From ChEMBL document CHEMBL1138115, “The synthesis and aqueous superoxide anion scavenging of water-dispersible lutein esters” (2006) come the findings set out here.

SMILES strings stand for the structures. Counter-ions that a name gives are not always drawn.

Common to all, as to assay type: functional
Settings in all cases: Homo sapiens

For assay [1], the system named is PMNL. Briefly: Inhibition of Superoxide radical scavenging activity in 40% EtOH at 0.1 mM in PMA-stimulated PMN. Put shortly:
(§1)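 Human PMNs were isolated by Percoll gradient (density 1.080 g/mL) from fresh venous blood of a single volunteer and suspended in PAG-CM buffer (PIPES pH 7.4, HSA, glucose, 1 mM CaCl2/MgCl2). 1 × 10⁶ cells were preincubated 5 min with compound in water or 40% EtOH, then stimulated with PMA (1 ng/mL). Superoxide was spin-trapped with DEPMPO (10 mM) and read by X-band EPR. Results are mean % signal inhibition, N=3 per formulation except one N=1.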

The test system of assay [2] is PMNL. The experiment in a line: Inhibition of Superoxide radical scavenging activity in water at 0.1 mM in PMA-stimulated PMN. Put shortly: as §1
The test system of assay [3] is PMNL. Briefly: Inhibition of Superoxide radical scavenging activity in water at 1.0 mM in PMA-stimulated PMN. Put shortly: as §1
The test system of assay [4] is PMNL. Briefly: Inhibition of Superoxide radical scavenging activity in water at 3.0 mM in PMA-stimulated PMN. Put shortly:
as §1

For assay [5], the system named is PMNL. The experiment in a line: Inhibition of Superoxide radical scavenging activity in water at 5.0 mM in PMA-stimulated PMN. Put shortly:
as §1

Regarding `CC1=CC(OP(=O)(O)O)CC(C)(C)C1/C=C/C(C)=C/C=C/C(C)=C/C=C/C=C(C)/C=C/C=C(C)/C=C/C1=C(C)CC(OP(=O)(O)O)CC1(C)C` (stereo not given) [LUTEIN DIPHOSPHATE SODIUM SALT], the inhibition (in general, the percentage by which the read-out fell short of the control) at 100 µM stood at 18% with PMNL [1] and 0% in the assay on PMNL [2]. Further, 1000 µM produced 9.3% inhibition in the assay with PMNL [3]. Besides, the inhibition at 3000 µM in the assay with PMNL [4] amounted to 72.3%. Further, the inhibition at 5000 µM in the assay with PMNL [5] is 91%.
Take `CC1=CC(OC(=O)CCC(=O)O)CC(C)(C)C1/C=C/C(C)=C/C=C/C(C)=C/C=C/C=C(C)/C=C/C=C(C)/C=C/C1=C(C)CC(OC(=O)CCC(=O)O)CC1(C)C` (stereo not given) [LUTEIN DISUCCINATE SODIUM SALT]: the inhibition at 100 µM worked out at 5% in the assay with PMNL [1] and 0% in the assay with PMNL [2]. For the same compound, the inhibition at 1000 µM in the assay with PMNL [3] worked out at 13%. The compound further returned an inhibition at 3000 µM with PMNL [4] of 61.7%. For the same compound, the inhibition at 5000 µM with PMNL [5] worked out at 74.7%.
